Counter-ions that a name gives are not always drawn.
Test system: CHO
Experiment: Downmodulation of human CD4 expressed in CHO cells transfected with CD4-YFP construct assessed as decrease in fluorescence intensity after 24 hrs by flow cytometry analysis
Assay type: functional, cell-based
Details: Cricetulus griseus
In short: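 CHO cells stably expressing human CD4 fused at its C-terminus to YFP, exposed to a range of concentrations for 24 h at 37 °C. Cells were washed, fixed in 1% formaldehyde and analysed at once by flow cytometry with 488 nm excitation, reading YFP in FL-1. YFP median fluorescence intensity was expressed as % of untreated control after subtracting the background of nontransfected cells. IC50 is the 50% CD4 down-modulation point, reported as mean ± SD of three independent experiments (two for some).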

Row | Compound | IC50 (read-out: IC50) [nM] | IC50 (read-out: pIC50 (converted)) [nM]
1 | C=C1CN(S(=O)(=O)c2ccc(C)cc2)CCCN(CC2CCCCC2)CCCN(S(=O)(=O)c2ccc(Cl)cc2)C1 | 360 | 363
2 | C=C1CN(S(=O)(=O)c2ccc(C)cc2)CCCN(Cc2ccccc2)CCCN(S(=O)(=O)c2ccc(C)cc2)C1 [CYCLOTRIAZADISULFONAMIDE HYDROCHLORIDE] | 560 | 562
3 | C=C1CN(S(=O)(=O)c2ccc(OC)cc2)CCCN(CC2CCCCC2)CCCN(S(=O)(=O)c2cccc3c(N(C)C)cccc23)C1 | 730 | 724
4 | C=C1CN(S(=O)(=O)c2ccc(C)cc2)CCCN(Cc2ccccc2)CCCN(S(=O)(=O)c2cccc3c(N(C)C)cccc23)C1 | 5900 | 5890
5 | C=C1CN(S(=O)(=O)c2ccc(C)cc2)CCCN(CC2CCCCC2)CCCN(S(=O)(=O)c2ccccc2[N+](=O)[O-])C1 | 220 | 224
6 | C=C1CN(S(=O)(=O)c2ccc(C)cc2)CCCN(Cc2ccccc2)CCCN(S(=O)(=O)c2ccc(OC)cc2)C1 | 300 | 295
7 | C=C1CN(S(=O)(=O)c2ccc(OC)cc2)CCCN(CC2CCCCC2)CCCN(S(=O)(=O)c2ccc(OC)cc2)C1 | 130 | 135
8 | C=C1CN(S(=O)(=O)c2ccc(C)cc2)CCCN(CC2CCCCC2)CCCN(S(=O)(=O)c2cccc3cnccc23)C1 | > 25000 | 22900
9 | C=C1CN(S(=O)(=O)c2ccc(C)cc2)CCCN(CC2CCCCC2)CCCN(S(=O)(=O)c2ccc(C(C)(C)C)cc2)C1 | 780 | 776
10 | C=C1CN(S(=O)(=O)c2ccc(C)cc2)CCCN(CC2CCCCC2)CCCN(S(=O)(=O)c2cccc3c(N(C)C)cccc23)C1 | 1060 | 1070
11 | C=C1CN(S(=O)(=O)c2ccc(C)cc2)CCCN(CC2CCCCC2)CCCN(S(=O)(=O)c2ccc3ccccc3c2)C1 | 180 | 178
12 | C=C1CN(S(=O)(=O)c2ccc(OC)cc2)CCCN(Cc2ccccc2)CCCN(S(=O)(=O)c2ccc(OC)cc2)C1 | 230 | 229
13 | C=C1CN(S(=O)(=O)c2ccc(C)cc2)CCCN(CC2CCCCC2)CCCN(S(=O)(=O)c2cccc3ccccc23)C1 | 940 | 933
14 | C=C1CN(S(=O)(=O)c2ccc(C)cc2)CCCN(CC2CCCCC2)CCCN(S(=O)(=O)c2ccc(C)cc2)C1 | 190 | 186
15 | C=C1CN(S(=O)(=O)c2ccc(C)cc2)CCCN(CC2CCCCC2)CCCN(S(=O)(=O)c2ccc([N+](=O)[O-])cc2)C1 | 760 | 759
16 | C=C1CN(S(=O)(=O)c2ccc(C)cc2)CCCN(CC2CCCCC2)CCCN(S(=O)(=O)c2ccc(OC)cc2)C1 | 46 | 45.7
17 | C=C1CN(S(=O)(=O)c2ccccc2)CCCN(CC2CCCCC2)CCCN(S(=O)(=O)c2ccc(C)cc2)C1 | 430 | 437
18 | C=C1CNCCCN(CC2CCCCC2)CCCN(S(=O)(=O)c2ccc(C)cc2)C1 | 19000 | 18600
